The test system of one test is MCF-7. In words: MTT anti-proliferative assay, MCF-7. The format is cell-based. The note with it: Homo sapiens, MCF7, read-out: IC50 MCF-7. An outline of the steps: (§1)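 Cells grown in RPMI-1640 with 10% FBS, 100 units per ml penicillin and 100 μg ml−1 streptomycin at 37 °C, 5% CO2. Seeded at 1.0 × 10^4 cells per well for 48 h, then exposed to a range of test compound concentrations for 24 h. MTT (5 mg ml−1) added for 4 h, formazan dissolved in DMSO, A570 read; viability as percent of untreated; IC50 derived.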
A general note: Formazan colour is commonly taken as a measure of viable cells.

The test system of the next test is Hep G2. Kind of test: MTT anti-proliferative assay, Hep G2. The format is cell-based. The following applies: Homo sapiens, HepG2, read-out: IC50 Hep G2. In outline: as §1
The target of another test is VEGFR-2 (Homo sapiens, UniProt P35968). In words: biochemical. The following applies: IC50 VEGFR-2, mean ± S.D. of three experiments.
In a further test the test system is VEGFR-1. The following applies: read-out: IC50 VEGFR-1; cited from earlier work.

This is an account of results in PMC11229888 (RSC Advances, 2024).

For orientation: IC50 means the concentration at which inhibition is half-maximal.

Sequence of VEGFR-2 (P35968 20-1356): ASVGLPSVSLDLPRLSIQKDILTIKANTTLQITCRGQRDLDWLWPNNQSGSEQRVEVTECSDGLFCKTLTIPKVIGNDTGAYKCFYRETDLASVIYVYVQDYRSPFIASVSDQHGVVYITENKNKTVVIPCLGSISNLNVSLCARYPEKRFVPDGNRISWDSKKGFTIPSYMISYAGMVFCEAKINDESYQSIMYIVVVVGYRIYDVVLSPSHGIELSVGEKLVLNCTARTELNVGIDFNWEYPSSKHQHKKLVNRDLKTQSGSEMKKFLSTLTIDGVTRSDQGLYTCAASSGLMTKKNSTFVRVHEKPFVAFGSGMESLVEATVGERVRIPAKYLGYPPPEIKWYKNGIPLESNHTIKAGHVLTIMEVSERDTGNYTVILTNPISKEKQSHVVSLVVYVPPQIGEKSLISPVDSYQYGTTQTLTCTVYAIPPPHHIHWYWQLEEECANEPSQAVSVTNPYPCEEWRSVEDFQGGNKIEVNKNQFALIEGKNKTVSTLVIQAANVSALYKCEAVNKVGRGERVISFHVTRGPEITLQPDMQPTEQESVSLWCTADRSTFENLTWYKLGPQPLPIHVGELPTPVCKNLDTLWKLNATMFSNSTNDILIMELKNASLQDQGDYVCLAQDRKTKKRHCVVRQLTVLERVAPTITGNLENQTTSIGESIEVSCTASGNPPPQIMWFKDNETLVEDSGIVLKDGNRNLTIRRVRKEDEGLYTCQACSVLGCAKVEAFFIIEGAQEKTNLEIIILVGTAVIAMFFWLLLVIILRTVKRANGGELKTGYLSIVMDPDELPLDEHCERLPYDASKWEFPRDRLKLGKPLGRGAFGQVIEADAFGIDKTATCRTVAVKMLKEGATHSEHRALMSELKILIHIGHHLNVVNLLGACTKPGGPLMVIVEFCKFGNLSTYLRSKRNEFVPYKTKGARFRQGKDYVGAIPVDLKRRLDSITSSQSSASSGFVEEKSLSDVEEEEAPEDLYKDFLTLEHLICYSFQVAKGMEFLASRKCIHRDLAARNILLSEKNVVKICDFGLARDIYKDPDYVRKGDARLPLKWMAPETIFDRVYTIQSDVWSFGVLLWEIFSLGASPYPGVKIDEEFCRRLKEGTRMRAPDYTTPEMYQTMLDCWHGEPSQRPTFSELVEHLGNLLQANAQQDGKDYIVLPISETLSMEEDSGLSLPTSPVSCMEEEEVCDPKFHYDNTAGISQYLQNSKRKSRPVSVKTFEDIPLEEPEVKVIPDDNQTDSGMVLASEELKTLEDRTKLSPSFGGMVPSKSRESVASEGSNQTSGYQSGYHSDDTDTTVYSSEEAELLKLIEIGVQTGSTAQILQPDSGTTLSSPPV

In the case of `CNC(=O)c1cc(Oc2ccc(NC(=O)Nc3ccc(Cl)c(C(F)(F)F)c3)cc2)ccn1` [Sorafenib, reference compound], the IC50 amounted to 50 ± 10 nM with MCF-7 and 30 ± 10 nM with Hep G2.

With `O=C(Nc1ccccc1)Nc1ccc(Oc2nnc(-c3ccc(Cl)cc3)c3ccccc23)cc1` [Compound 4a, 1-(4-[{4-(4-Chlorophenyl)phthalazin-1-yl}oxy]phenyl)-3-phenylurea], the IC50 with MCF-7 is 180 nM; in the test with Hep G2, 90 ± 10 nM; against VEGFR-2, 196 ± 10 nM.

In the case of `CC(=NNC(=O)c1cccnc1)c1ccc(Nc2nnc(-c3ccc(Cl)cc3)c3ccccc23)cc1` [Compound 2f, N′-(1-[4-{(4-[4-Chlorophenyl]phthalazin-1-yl)amino}phenyl]ethylidene)nicotinohydrazide], the figures for the IC50 in the test on MCF-7 and in the test with Hep G2 were 780 ± 10 nM and 750 ± 10 nM, respectively.

For `CC(=O)Nc1ccc(Oc2nnc(-c3ccc(Cl)cc3)c3ccccc23)cc1` [Compound 5a, N-(4-[{4-(4-Chlorophenyl)phthalazin-1-yl}oxy]phenyl)acetamide], the concentration for half-maximal inhibition (IC50) with MCF-7 is 180 nM; with Hep G2, 260 nM; against VEGFR-2 it was 548 ± 20 nM.

For `S=C(Nc1ccccc1)Nc1ccc(Oc2nnc(-c3ccc(Cl)cc3)c3ccccc23)cc1` [Compound 4b, 1-(4-[{4-(4-Chlorophenyl)phthalazin-1-yl}oxy]phenyl)-3-phenylthiourea], the IC50 with MCF-7 amounted to 1520 ± 10 nM; in the test with Hep G2, 1630 ± 30 nM.

`CC(=NNC(=O)c1ccccc1)c1ccc(Nc2nnc(-c3ccc(Cl)cc3)c3ccccc23)cc1` [Compound 2a, N′-(1-[4-{(4-[4-Chlorophenyl]phthalazin-1-yl)amino}phenyl]ethylidene)benzohydrazide]: the IC50 amounted to 1550 ± 10 nM in the test on MCF-7 and 770 ± 10 nM in the test with Hep G2.

Turning to `O=C(Nc1ccc(Oc2nnc(-c3ccc(Cl)cc3)c3ccccc23)cc1)c1ccccc1` [Compound 5b, N-(4-[{4-(4-Chlorophenyl)phthalazin-1-yl}oxy]phenyl)benzamide], the IC50 with MCF-7 came out at 150 nM; in the test on Hep G2, 220 nM; against VEGFR-2, 331 ± 10 nM.

`O=C(Nc1ccc(Oc2nnc(-c3ccc(Cl)cc3)c3ccccc23)cc1)c1cccc([N+](=O)[O-])c1` [Compound 5c, N-(4-[{4-(4-Chlorophenyl)phthalazin-1-yl}oxy]phenyl)-3-nitrobenzamide]: the IC50 in the test with MCF-7 was 180 nM; with Hep G2, 1370 ± 140 nM.

`CC(=NNC(=O)c1ccccc1O)c1ccc(Nc2nnc(-c3ccc(Cl)cc3)c3ccccc23)cc1` [Compound 2d, N′-(1-[4-{(4-[4-Chlorophenyl]phthalazin-1-yl)amino}phenyl]ethylidene)-2-hydroxybenzohydrazide]: the IC50 in the test on MCF-7 came out at 3710 ± 70 nM; in the test on Hep G2, 2180 ± 30 nM.

Regarding `CC(=NNC(=O)c1ccccc1Br)c1ccc(Nc2nnc(-c3ccc(Cl)cc3)c3ccccc23)cc1` [Compound 2b, 2-Bromo-N′-(1-[4-{(4-[4-chlorophenyl]phthalazin-1-yl)amino}phenyl]ethylidene)benzohydrazide], the figures for the IC50 with MCF-7 and in the test on Hep G2 were 980 ± 10 nM and 630 ± 10 nM, respectively.

Take `CC(=NNC(=S)Nc1ccccc1)c1ccc(Nc2nnc(-c3ccc(Cl)cc3)c3ccccc23)cc1` [Compound 3b, 2-(1-[4-{(4-[4-Chlorophenyl]phthalazin-1-yl)amino}phenyl]ethylidene)-N-phenylhydrazine-1-carbothioamide]: the IC50 with MCF-7 amounted to 870 ± 20 nM; with Hep G2, 1530 ± 60 nM.

Consider `CC(=NNC(=O)c1ccc(N)cc1)c1ccc(Nc2nnc(-c3ccc(Cl)cc3)c3ccccc23)cc1` [Compound 2e, 4-Amino-N′-(1-[4-{(4-[4-chlorophenyl]phthalazin-1-yl)amino}phenyl]ethylidene)benzohydrazide], for which the figures for the IC50 in the test on MCF-7 and in the test with Hep G2 were 710 ± 20 nM and 1190 ± 40 nM, respectively.

`CC(=NNC(=O)c1ccccc1Cl)c1ccc(Nc2nnc(-c3ccc(Cl)cc3)c3ccccc23)cc1` [Compound 2c, 2-Chloro-N′-(1-[4-{(4-[4-chlorophenyl]phthalazin-1-yl)amino}phenyl]ethylidene)benzohydrazide]: the figures for the IC50 in the test on MCF-7 and in the test on Hep G2 were 1740 ± 10 nM and 590 ± 10 nM, respectively.

Take `O=C(C=Cc1ccccc1)Nc1ccc(Oc2nnc(-c3ccc(Cl)cc3)c3ccccc23)cc1` [Compound 5d, N-(4-[{4-(4-Chlorophenyl)phthalazin-1-yl}oxy]phenyl)cinnamamide]: the IC50 in the test on MCF-7 was 1120 ± 20 nM; with Hep G2, 1260 ± 30 nM.

Regarding `CC(=NNC(=O)c1ccncc1)c1ccc(Nc2nnc(-c3ccc(Cl)cc3)c3ccccc23)cc1` [Compound 2g, N′-(1-[4-{(4-[4-Chlorophenyl]phthalazin-1-yl)amino}phenyl]ethylidene)isonicotinohydrazide], the figures for the IC50 with MCF-7, with Hep G2 and against VEGFR-2 were 150 nM, 120 ± 10 nM and 148 ± 10 nM, respectively.

`Clc1ccc(Nc2nnc(Cc3ccncc3)c3ccccc23)cc1` [Vatalanib]: in the test on VEGFR-1, the IC50 is 380 nM.

`CC(=NNC(N)=S)c1ccc(Nc2nnc(-c3ccc(Cl)cc3)c3ccccc23)cc1` [Compound 3a, 2-(1-[4-{(4-[4-Chlorophenyl]phthalazin-1-yl)amino}phenyl]ethylidene)hydrazine-1-carbothioamide]: the IC50 in the test on MCF-7 came out at 180 nM; with Hep G2 it was 180 nM; at VEGFR-2, 375 ± 10 nM.
